TRPC4 act: activators of mouse TRPC4 channel, primary screen, Fluo4 calcium, HEK293 TRPC4beta/mu-opioid cells; AID 2237, 2010; B-score at 10 µM; Fluo4 calcium fluorescence; active compounds read high; 310,000 tested, 0.49% active; Short transient receptor potential channel 4 (Mus musculus), Q9QUQ5;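 active means B-score above 5 SD of library B-scores, and initial fluorescence ratio not above library mean plus 5 SD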;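 further: positive B-score marks a calcium rise read as TRPC4 activation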
Target sequence (Q9QUQ5 whole entry, looked up): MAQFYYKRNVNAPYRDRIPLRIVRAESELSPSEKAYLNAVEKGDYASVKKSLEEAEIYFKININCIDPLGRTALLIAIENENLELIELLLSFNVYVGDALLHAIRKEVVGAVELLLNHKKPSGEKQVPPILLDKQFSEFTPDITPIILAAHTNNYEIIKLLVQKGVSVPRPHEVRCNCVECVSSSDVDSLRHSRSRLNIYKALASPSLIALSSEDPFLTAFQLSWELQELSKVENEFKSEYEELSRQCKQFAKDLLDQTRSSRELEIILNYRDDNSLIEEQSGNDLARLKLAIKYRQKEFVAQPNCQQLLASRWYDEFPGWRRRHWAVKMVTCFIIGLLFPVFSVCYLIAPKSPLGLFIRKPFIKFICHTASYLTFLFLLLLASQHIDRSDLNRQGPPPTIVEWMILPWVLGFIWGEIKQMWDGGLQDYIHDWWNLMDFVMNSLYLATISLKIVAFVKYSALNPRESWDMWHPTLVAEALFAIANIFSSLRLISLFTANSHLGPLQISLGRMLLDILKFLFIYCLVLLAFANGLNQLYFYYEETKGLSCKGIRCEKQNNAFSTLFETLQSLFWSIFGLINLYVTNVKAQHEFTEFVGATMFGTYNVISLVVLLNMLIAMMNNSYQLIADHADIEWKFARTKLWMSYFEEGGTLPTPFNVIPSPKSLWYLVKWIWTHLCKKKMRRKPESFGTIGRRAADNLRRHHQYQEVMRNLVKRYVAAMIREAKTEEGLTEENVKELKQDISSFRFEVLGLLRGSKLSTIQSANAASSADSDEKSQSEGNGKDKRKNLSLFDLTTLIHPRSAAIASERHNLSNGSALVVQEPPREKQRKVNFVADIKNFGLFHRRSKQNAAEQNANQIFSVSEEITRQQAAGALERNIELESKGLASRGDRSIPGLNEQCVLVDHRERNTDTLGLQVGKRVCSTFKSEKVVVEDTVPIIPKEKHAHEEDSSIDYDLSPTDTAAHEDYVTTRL
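Assay system: HEK293 stable line with TRPC4beta plus mu-opioid receptor. Times: dye 45 min RT, read 110 s. Measured by: kinetic Fluo4 calcium fluorescence. Measure: B score of integrated ratio. Controls: assay buffer as low control, maximal DAMGO as high control.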
Kir21 block: inhibitors of mouse Kir2.1 inward-rectifier potassium channel | 310,000 tested, 0.85% active | Inward rectifier potassium channel 2 (Mus musculus), P35561 | AID 1672, 2009 | HEK293-Kir2.1, FluxOR thallium flux fluorescence; active compounds read low | B-score at 10 µM;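 active means fluorescence ratio B-score at or below minus 3 SD of library scores, with starting-brightness B-score within 2 SD, cut at about -4.2 in these data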;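 further: channel flux triggered by added potassium and thallium sulfate stimulus; B-score of peak minus minimum fluorescence over baseline after thallium stimulus; more negative B-score means stronger Kir2.1 block with less thallium influx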
TRPC4 potent: positive allosteric modulators of TRPC4, primary screen, cell-based, mouse TRPC4beta, HEK293 mu-opioid, Fluo-4 calcium | DAMGO EC20, Fluo-4 Ca2+ flux; active compounds read high | B-score at 10 µM | 310,000 tested, 0.42% active | AID 2227, 2009;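 active means B-score of calcium response area above 5 SD of library B-scores, with initial fluorescence ratio within 5 SD of library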
TRPC6 act: mouse TRPC6 channel activators, primary screen, cell-based, HEK293, membrane potential dye | HEK293-TRPC6 membrane potential dye fluorescence; active compounds read high | B-score at 10 µM | 310,000 tested, 0.13% active | AID 2550, 2010;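 active means B-score of the integrated fluorescence ratio above library mean plus 3 SD, and starting fluorescence ratio within library mean plus 5 SD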;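 further: higher score means more depolarization so channel activation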
TRPC4 inh: inhibitors of mouse TRPC4 channel, primary screen, Fluo4 calcium, HEK293 TRPC4beta/mu-opioid cells; B-score at 10 µM; Short transient receptor potential channel 4 (Mus musculus), Q9QUQ5; 300,000 tested, 0.39% active; DAMGO-evoked Fluo4 calcium flux; active compounds read low;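 active means B-score over 3 SD under the library average, no early fluorescence shift, positive overall ratio signal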
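Assay system: HEK293 cells with stable TRPC4beta plus mu-opioid receptor expression; Probe or stimulus: DAMGO in two steps, submaximal then maximal; Dosing: single-point compound dosing; Measured by: Fluo4 calcium-dye fluorescence, kinetic read; Read-out basis: B score from integrated Fluo4 fluorescence ratio.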
TRPC6 inhibitor: mouse TRPC6 channel inhibitors, primary screen, cell-based, HEK293, membrane potential dye; B-score at 10 µM; ACh-evoked depolarization; active compounds read low; 310,000 tested, 1.1% active; Short transient receptor potential channel 6 (Mus musculus), Q61143;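 active means B-score under library mean minus 3 SD, initial fluorescence not abnormally high, positive integrated signal ratio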;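 further: B-score derived from integrated fluorescence ratio over the kinetic read; more negative B-score means stronger inhibition of depolarization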
TRPC4 sel inh 2: second selectivity test of TRPC6 inhibitors: effect on mouse TRPC4; HEK293 TRPC4/MOR, membrane potential dye fluorescence; channel activated by saturating DAMGO dose; inhibition, % at 10 µM; 920 tested, 42% active; shares compounds with TRPC6 inhibitor;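 active means compounds whose fluorescence signal differed from control wells by over 3 SD, either direction, in both duplicate plates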
TRPC4 spec: mouse TRPC4 modulation by TRPC6 hits, confirmation, selectivity assay for TRPC6 inhibitor project, cell-based, HEK293 TRPC4/mu-opioid, membrane potential dye; shares compounds with TRPC6 inhibitor; membrane potential fluorescence; activity change, negative = inhibition, % at 10 µM; 920 tested, 61% active; AID 2777, 2010;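 active means rise or fall in signal beyond 3 SD of buffer-only wells in both replicate plates, either sign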;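 further: integrated kinetic ratio of fluorescence range over baseline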
HEK293 MPD ctr 2-1: nonspecific membrane potential effects, parental HEK293, confirmation, counter-screen for TRPC6 inhibitor project, cell-based, second counter screen | shares compounds with TRPC6 inhibitor | parental HEK293 membrane potential dye fluorescence; maximal acetylcholine challenge after compound addition | 920 tested, 31% active | signal change vs control, % at 10 µM | AID 2779, 2010;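 active means membrane potential signal moving either way by over 3 SD of the maximum-effect control, in both duplicate plates, meaning non-specific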
HEK293 MPD ctr-1: membrane potential modulation in parental HEK293, confirmation, counter-screen for TRPC6 inhibitor project, cell-based. shares compounds with TRPC6 inhibitor. parental HEK293 membrane potential dye fluorescence. membrane potential signal change, % at 10 µM. 920 tested, 60% active;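 active means membrane potential signal shifting up or down by more than 3 SD of buffer-only wells, on both duplicate plates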
HEK293 MPD ctr-2: parental HEK293 membrane potential modulation, confirmation, counter-screen for TRPC6 modulator project, cell-based; shares compounds with TRPC6 inhibitor; membrane potential dye fluorescence; membrane potential signal change, % at 10 µM; 2,400 tested, 51% active;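 active means membrane potential signal moves up or down beyond 5 SD from buffer-only wells, on both duplicate plates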
HEK293 MPD ctr 2-2: parental HEK293 nonspecific activity of TRPC6 modulators, second screen. 2,400 tested, 14% active. inhibition, % at 10 µM. shares compounds with TRPC6 inhibitor. AID 488926. membrane potential dye fluorescence; after compound, maximal acetylcholine stimulation;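 active means membrane potential signal drops by more than 5 SD from the mean control signal, in both duplicate plates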
TRPC4 ctr mod: TRPC4 modulation by TRPC6 hit compounds, confirmation, selectivity assay for TRPC6 modulator project, cell-based, HEK293 TRPC4/mu-opioid, membrane potential dye, mouse; shares compounds with TRPC6 inhibitor; membrane potential fluorescence; percent change from control (negative = decrease, positive = increase), % at 10 µM; 2,400 tested, 69% active; AID 488927, 2010;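 active means membrane potential signal moved up or down beyond 5 SD of buffer control wells, in both duplicate plates, actives on both sides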
TRPC4/MOR inh 2: second check of whether TRPC6 modulators also affect mouse TRPC4; inhibition, % at 10 µM; 2,400 tested, 55% active; HEK293 TRPC4/mu-opioid, membrane potential dye fluorescence; stimulated with maximal-effect DAMGO; shares compounds with TRPC6 inhibitor;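 active means drop in membrane potential signal beyond 5 SD of the control wells in both duplicate plates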;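 further: TRPC4 counter screen for TRPC6 hits run under conditions tuned for TRPC6 not TRPC4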
TRPC6 inh conf: mouse TRPC6 channel inhibitors, confirmation, HEK293 cells, membrane potential dye, duplicate; shares compounds with TRPC6 inhibitor; ACh-evoked depolarization; inhibition, % at 10 µM; 3,300 tested, 43% active; AID 488960, 2010;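 active means fluorescence ratio falls more than 5 SD below the full-stimulation control mean, in both duplicate runs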;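 further: integrated fluorescence ratio of peak minus minimum over baseline after agonist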
TRPC6 act conf: mouse TRPC6 channel activators, confirmation, HEK293 cells, membrane potential dye, duplicate; 2,800 tested, 11% active; shares compounds with TRPC6 inhibitor; activation, % at 10 µM; HEK293-TRPC6 membrane potential dye fluorescence, FDSS; AID 488961, 2010;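 active means ratio signal rise beyond 5 SD above unstimulated control wells' mean, seen in both duplicate runs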
Numbers stand for hits; . = inactive; / = not tested or not shown. Shown are actives, neighbours in structure and some others; about 2.9% of the full set was active somewhere.

SMILES	TRPC4 act	Kir21 block	TRPC4 potent	TRPC6 act	TRPC4 inh	TRPC6 inhibitor	HEK293 MPD ctr-2	HEK293 MPD ctr 2-2	TRPC4 ctr mod	TRPC4/MOR inh 2	TRPC6 inh conf	TRPC6 act conf	others
COc1ccc(CN(C(=O)CN2C(=O)COc3ccccc32)C2CCCC2)c(OC)c1	.	.	.	12	.	.	319%	.	.	.	.	.
COc1ccccc1-n1c(-c2ccccc2)c[n+]2c1CCc1ccccc1-2	.	-13.6	.	.	.	-9.91	92.5%	.	20.0%	40.5%	77.4%	.	TRPC4 sel inh 2=.;TRPC4 spec=1.8%;HEK293 MPD ctr 2-1=.;HEK293 MPD ctr-1=.
O=C(CSc1nccc(-c2cccs2)n1)Nc1ccc(Cl)cc1	.	.	.	.	.	.	/	/	/	/	/	/
O=C(NC1CCCC1)c1ccc(Cl)c(S(=O)(=O)N2CCCCC2)c1	.	.	.	.	.	.	/	/	/	/	/	/
CCn1ccnc1CN1CCc2c([nH]c3ccccc23)C1CC(C)C (centres undefined)	.	.	.	.	.	.	/	/	/	/	/	/
CC(=O)Oc1ccc(C(=O)Cc2ccc3ccccc3n2)c(O)c1C	.	.	.	.	.	.	/	/	/	/	/	/
O=C(/C=C/c1ccco1)Nc1ccccc1N1CCCCC1	.	.	.	.	.	.	/	/	/	/	/	/
CCN(CC)CC(=O)Nc1ccc2c(c1)N(C(=O)CN(CC)CC)c1ccccc1CC2	.	.	.	.	.	.	/	/	/	/	/	/
CCOC(=O)C(=O)N1CCN(c2nc(-c3ccc(Cl)cc3)cs2)CC1	.	.	.	.	.	-6.2	.	.	.	.	.	.
COc1cccc(NS(=O)(=O)c2ccc3[nH]cc(C(=O)NC4CC4)c(=O)c3c2)c1	.	.	.	14	.	-8.9	.	.	.	.	58%	90%
CCCC(O)(CCN1CCOCC1)c1ccc(Br)cc1 (centres undefined)	.	.	.	.	-6	-7.5	/	/	/	/	.	.	TRPC4 sel inh 2=76%;TRPC4 spec=4.2%;HEK293 MPD ctr 2-1=.;HEK293 MPD ctr-1=3.6%
CCC(C)(C)c1nnc(NC(=O)C2CC(=O)N(CCc3ccc(F)cc3)C2)s1 (centres undefined)	.	.	.	.	.	.	/	/	/	/	/	/
CN(CC(=O)Nc1ccccc1Br)Cc1nc2ccccc2c(=O)[nH]1	.	.	.	.	.	.	/	/	/	/	/	/
COc1ccccc1CNCC(=O)NCc1ccc(C)cc1	.	.	.	.	.	.	/	/	/	/	/	/
CCOc1ncccc1C(=O)OCC(=O)Nc1ccc(C)c(S(=O)(=O)N(C)C)c1	.	.	.	.	.	.	/	/	/	/	/	/
CCOC(=O)c1c(C)n(C)c2ccc(O)c(CN3CCCCC3)c12	.	.	.	.	.	-8	-172.5%	.	-30.5%	59.0%	65.5%	.
CC(=O)c1ccc(OCC(O)CN2CCc3ccccc3C2)cc1 (centres undefined)	.	.	.	.	.	.	/	/	/	/	/	/
CCCOc1ccc(C(=O)CCN2CCCCC2)cc1	.	.	.	.	.	-5.4	150%	.	24%	.	.	/
CCOC(=O)C1(C)/C(=N/Nc2ccccc2Cl)C(=O)C(=O)N1c1ccccc1 (centres undefined)	.	.	.	.	.	-5.1	-76%	.	-21%	48%	.	.
Cc1ccc(S(=O)(=O)Nc2ccc(NC(=O)CN3CCCCC3)cc2)cc1	.	.	.	13	.	-6.8	.	.	8.5%	.	83%	118%
CCS(=O)(=O)N1Cc2ccccc2CC1C(=O)Nc1nnc(SCc2ccc(C#N)cc2)s1 (centres undefined)	.	.	.	23	.	.	.	.	.	.	.	.
CC(=O)Nc1c(O)nc(SCc2ccc(Cl)cc2)[nH]c1=O	.	.	.	.	.	.	/	/	/	/	/	/
COc1ccc2nc(SCC(N)=O)[nH]c2c1	.	.	.	.	.	.	/	/	/	/	/	/
CCN1C(=O)c2ccccc2S(=O)(=O)c2ccc(C(=O)NCCOC)cc21	.	.	.	.	.	.	/	/	/	/	/	/
CCOc1ccccc1N1CCN(C/C=C/c2ccc(N(C)C)cc2)CC1	.	.	.	.	.	-6.5	.	.	.	66%	50%	.
CCOC(=O)c1c(C)n(-c2ccc(C)cc2)c2ccc(O)c(CN(C)C)c12	.	.	.	.	.	-5.7	-96.5%	.	-18.0%	61.5%	51.0%	.

Compound activity: PubChem, Johns Hopkins Ion Channel Center
